# Where “and” joins values, the source holds several entries; their conditions need not be identical. Equal values may be shown once. Read-outs that look alike come from different tables or passages of the source.
# Tests used:
# [1] = test system: Candida albicans ATCC 10231; experiment: MIC, broth dilution, strain A; type: cell-based; conditions: for MIC: Candida albicans
# Procedure, shortened: (§1)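 Broth dilution MIC assay on the Candida panel: C. albicans strains A–G, C. glabrata (H), C. krusei (I) and C. parapsilosis (J). Test compounds were delivered in DMSO, with DMSO kept below 1% in the assay. The MIC is reported in µg/mL, with µM in parentheses. Reference antifungals (a polyene and four azoles) were run alongside.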
# C. albicans ATCC 64124 [2] = experiment: MIC, broth dilution, strain B; type: cell-based, Candida albicans; conditions: for MIC: Candida albicans
# Procedure, shortened: as §1
# [3] = test system: C. albicans ATCC MYA-2876(S); experiment: MIC, broth dilution, strain C; type: cell-based, Candida albicans; conditions: for MIC: Candida albicans
# Procedure, shortened: as §1
# [4] = test system: C. albicans ATCC 90819(R); experiment: MIC, broth dilution, strain D; type: cell-based, Candida albicans; conditions: for MIC: Candida albicans
# Procedure, shortened: as §1
# [5] = test system: C. albicans ATCC MYA-2310(S); experiment: MIC, broth dilution, strain E; type: cell-based, Candida albicans; conditions: for MIC: Candida albicans
# Procedure, shortened: as §1
# [6] = test system: C. albicans ATCC MYA-1237(R); experiment: MIC, broth dilution, strain F; type: cell-based, Candida albicans; conditions: for MIC: Candida albicans
# Procedure, shortened: as §1
# [7] = test system: C. albicans ATCC MYA-1003(R); experiment: MIC, broth dilution, strain G; type: cell-based, Candida albicans; conditions: for MIC: Candida albicans
# Procedure, shortened: as §1
# [8] = test system: Candida glabrata ATCC 2001; experiment: MIC, broth dilution, strain H; type: cell-based; conditions: compounds 1–4n and AmB
# Procedure, shortened: as §1
# Candida krusei ATCC 6258 = experiment: MIC, broth dilution, strain I; type: cell-based; conditions: compounds 1–4n and AmB
# Procedure, shortened: as §1
# [9] = test system: Candida parapsilosis ATCC 22019; experiment: MIC, broth dilution, strain J; type: cell-based; conditions: compounds 1–4n and AmB
# Procedure, shortened: as §1
# [10] = test system: Aspergillus flavus ATCC MYA-3631; experiment: MIC, broth dilution, strain K; type: cell-based; conditions: strain K; all compounds
# [11] = test system: Aspergillus nidulans ATCC 38163; experiment: MIC, broth dilution, strain L; type: cell-based; conditions: strain L; all compounds
# [12] = test system: Aspergillus terreus ATCC MYA-3633; experiment: MIC, broth dilution, strain M; type: cell-based; conditions: for MIC: Aspergillus terreus
# Candida strains (A–J) = experiment: MIC against panel of Candida strains; type: cell-based
# Procedure, shortened: as §1
# [13] = test system: C. albicans ATCC 64124 (strain B); experiment: Time-kill assay; type: cell-based, Candida albicans
# [14] = test system: C. albicans ATCC 10231 (strain A); experiment: ROS induction assay; type: cell-based, Candida albicans; conditions: 1× and 2× MIC, 1-h treatment; H2O2 1 mM
# Procedure, shortened: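 C. albicans ATCC 10231 cells were incubated 1 h at 37 °C with test compound at 1× or 2× MIC, with no drug (negative control), or with 1 mM H₂O₂ (positive control). DCFH-DA (40 µg/mL) was then added. ROS were detected and imaged by fluorescence microscopy.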
# [15] = test system: murine red blood cells (mRBCs); conditions: data previously presented; cited from earlier work
# C. albicans ATCC 64124 [16] = conditions: strain B; azoles; previously reported; cited from earlier work
# [17] = test system: C. albicans ATCC MYA-2876(S); conditions: strain C; azoles; previously reported; cited from earlier work
# [18] = test system: C. albicans ATCC 90819(R); conditions: strain D; azoles; previously reported; cited from earlier work
# [19] = test system: C. albicans ATCC MYA-2310(S); conditions: strain E; azoles; previously reported; cited from earlier work
# [20] = test system: Candida and Aspergillus strains; experiment: MIC against whole panel of fungal strains; type: cell-based; conditions: read-out: MIC values against the panel of fungal strains
# Procedure, shortened: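 Whole-cell broth dilution MIC across Candida strains A–J and three Aspergillus strains: A. flavus ATCC MYA-3631, A. nidulans ATCC 38163 and A. terreus ATCC MYA-3633. Aspergillus was tested as freshly harvested spores. DMSO was below 1% in the assay. Values are given in µg/mL (and µM), with a polyene and four azoles as reference agents.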
# [21] = strain A, compounds 1–4n and AmB
# [22] = strain C, compounds 1–4n and AmB
# [23] = strain D, compounds 1–4n and AmB
# [24] = strain E, compounds 1–4n and AmB
# [25] = strain F, compounds 1–4n and AmB
# [26] = strain G, compounds 1–4n and AmB
# [27] = 2× MIC (1 25, 2a 25, 3a 0.78, AmB 7.8 µg/mL)
# [28] = read-out: MIC (MIC-0) in µM (parentheses)
compound,measurement,setting,value
ebsulfur [Compound 2a],MIC (MIC-0),[1]; [21],12.5 µg/mL
same,MIC (MIC-0) in µM (parentheses),[1]; [21],55.0 µM
same,MIC (MIC-0) in µM (parentheses),"C. albicans ATCC 64124 [2]; strain B, compounds 1–4n and AmB",> 55.0 µM
same,MIC (MIC-0),[3]; [22],12.5 µg/mL
same,MIC (MIC-0) in µM (parentheses),[3]; [22],55.0 µM
same,MIC (MIC-0),[4]; [23],3.13 µg/mL
same,MIC (MIC-0) in µM (parentheses),[4]; [23],13.8 µM
same,MIC (MIC-0),[5]; [24],6.25 µg/mL
same,MIC (MIC-0) in µM (parentheses),[5]; [24],27.5 µM
same,MIC (MIC-0),[6]; [25],> 12.5 µg/mL
same,MIC (MIC-0) in µM (parentheses),[6]; [25],> 55.0 µM
same,MIC (MIC-0),[7]; [26],> 12.5 µg/mL
same,MIC (MIC-0) in µM (parentheses),[7]; [26],> 55.0 µM
same,MIC (MIC-0),[8],6.25 µg/mL
same,MIC (MIC-0) in µM (parentheses),[8],27.5 µM
same,MIC (MIC-0),Candida krusei ATCC 6258,3.13 µg/mL
same,MIC (MIC-0) in µM (parentheses),Candida krusei ATCC 6258,13.8 µM
same,MIC (MIC-0),[9],12.5 µg/mL
same,MIC (MIC-0) in µM (parentheses),[9],55.0 µM
same,MIC (MIC-0),[10],6.25 µg/mL
same,MIC (MIC-0) in µM (parentheses),[10],27.5 µM
same,MIC (MIC-0),[11],6.25 µg/mL
same,MIC (MIC-0) in µM (parentheses),[11],27.5 µM
same,MIC (MIC-0),"[12]; strain M, all compounds",6.25 µg/mL
same,MIC (MIC-0) in µM (parentheses),"[12]; strain M, all compounds",27.5 µM
same,MIC values against Candida strains,"Candida strains (A–J); strains A, B, C, F, G and J (poorly active)",≥ 12.5 µg/mL
same,MIC values against Candida strains,"Candida strains (A–J); strains D, E, H and I (active)",1.56 to 6.25 µg/mL
same,time-kill effect,"[13]; 1× MIC (1 12.5, 2a 12.5, 3a 0.39, AmB 3.9 µg/mL)",fungistatic
same,time-kill effect,[13]; [27],fungicidal
same,fungicidal concentration,[13]; time-kill curves,25 µg/mL and 110 µM
same,ROS induction (DCFH-DA fluorescence),[14],highly fluorescent
same,concentration until which no significant hemolytic activity was shown,[15],15.6 µg/mL and 68.6 µM
"OC(Cn1cncn1)(Cn1cncn1)c1ccc(F)cc1F [FLC, fluconazole]",MIC (MIC-2),C. albicans ATCC 64124 [16],> 125 µg/mL
same,MIC (MIC-2) in µM (parentheses),C. albicans ATCC 64124 [16],> 408 µM
same,MIC (MIC-2),[17],15.6 µg/mL
same,MIC (MIC-2) in µM (parentheses),[17],51.0 µM
same,MIC (MIC-2),[18],> 125 µg/mL
same,MIC (MIC-2) in µM (parentheses),[18],> 408 µM
same,MIC (MIC-2),[19],> 125 µg/mL
same,MIC (MIC-2) in µM (parentheses),[19],> 408 µM
OO [H2O2],ROS induction (DCFH-DA fluorescence),[14],highly fluorescent
"C[C@@H]1[C@H](O)[C@@H](C)/C=C/C=C/C=C/C=C/C=C/C=C/C=C/[C@H](O[C@@H]2O[C@H](C)[C@@H](O)[C@H](N)[C@@H]2O)C[C@@H]2O[C@](O)(C[C@@H](O)C[C@@H](O)[C@H](O)CC[C@@H](O)C[C@@H](O)CC(=O)O[C@H]1C)C[C@H](O)[C@H]2C(=O)O [AmB, amphotericin B]",MIC,"[1]; ATCC10231, read-out: MIC (MIC-0)",3.9 µg/mL
same,MIC,"[1]; ATCC10231, read-out: MIC (MIC-0) in µM (parentheses)",4.22 µM
same,MIC,"C. albicans ATCC 64124 [2]; ATCC64124, read-out: MIC (MIC-0)",3.9 µg/mL
same,MIC,"C. albicans ATCC 64124 [2]; ATCC64124, read-out: MIC (MIC-0) in µM (parentheses)",4.22 µM
same,MIC,[3]; read-out: MIC (MIC-0),1.95 µg/mL
same,MIC,[3]; [28],2.11 µM
same,MIC,"[4]; ATCC90819, read-out: MIC (MIC-0)",0.98 µg/mL
same,MIC,"[4]; ATCC90819, read-out: MIC (MIC-0) in µM (parentheses)",1.06 µM
same,MIC,[5]; read-out: MIC (MIC-0),1.95 µg/mL
same,MIC,[5]; [28],2.11 µM
same,MIC,[6]; read-out: MIC (MIC-0),3.9 µg/mL
same,MIC,[6]; [28],4.22 µM
same,MIC,[7]; read-out: MIC (MIC-0),3.9 µg/mL
same,MIC,[7]; [28],4.22 µM
same,MIC,[12]; read-out: MIC (MIC-0),3.9 µg/mL
same,MIC,[12]; [28],4.22 µM
same,MIC,[20],0.98 to 15.6 µg/mL
same,time from which completely fungicidal,[13]; 2× MIC,6 h
same,time-kill effect,[13]; [27],completely fungicidal
